According to ChEMBL document CHEMBL1130012 (J Med Chem, 1997):

Assays:
Conditions in all cases: in vivo, 0.25 h; call rule not given here
[1] = species: Rattus norvegicus; assay: The Biodistribution of the antagonistic compound in male wistar rats, after 15 minutes of injection in the trachea expressed as (body weight-corrected) uptake value; format: organism-based
[2] = system: Rattus norvegicus; assay: The Biodistribution of the antagonistic compound along with pretreated atropine (2.5 mg/kg) in male wistar rats after 15 minutes of injection in the pancreas expressed as (body weight-corrected) uptake value; format: organism-based
Procedure, shortened: (§1)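 Same protocol, except the pretreatment was saline containing atropine (0.5 mg/0.5 mL; 2.5 mg/kg) given i.v. 1 min before tail-vein injection of the radioligand (1.85-2.78 MBq in 0.4 mL saline) into pentobarbital-anaesthetized (60 mg/kg) male Wistar rats (240 g). Tissues removed at 15 min and counted ex vivo. Uptake is body-weight-corrected DAR = (cpm/g tissue)/(cpm injected/g body weight).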

[3] = system: Rattus norvegicus; assay: The Biodistribution of the antagonistic compound along with pretreated atropine (2.5 mg/kg) in male wistar rats after 15 minutes of injection in the plasma expressed as (body weight-corrected) uptake value; format: organism-based; procedure, shortened: as §1
[4] = system: Rattus norvegicus; assay: The Biodistribution of the antagonistic compound along with pretreated atropine (2.5 mg/kg) in male wistar rats after 15 minutes of injection in the red blood cells; Below limit of detection expressed as (body weight-corrected) uptake value; format: organism-based; procedure, shortened: as §1
[5] = system: Rattus norvegicus; assay: The Biodistribution of the antagonistic compound along with pretreated atropine (2.5 mg/kg) in male wistar rats after 15 minutes of injection in the spleen; format: organism-based; procedure, shortened: as §1
[6] = system: Rattus norvegicus; assay: The Biodistribution of the antagonistic compound along with pretreated atropine (2.5 mg/kg) in male wistar rats after 15 minutes of injection in the submandibular gland expressed as (body weight-corrected) uptake value; format: organism-based; procedure, shortened: as §1
[7] = system: Rattus norvegicus; assay: The Biodistribution of the antagonistic compound along with pretreated atropine (2.5 mg/kg) in male wistar rats after 15 minutes of injection in the testes expressed as (body weight-corrected) uptake value; format: organism-based, Testis; procedure, shortened: as §1
[8] = system: Rattus norvegicus; assay: The Biodistribution of the antagonistic compound along with pretreated atropine (2.5 mg/kg) in male wistar rats after 15 minutes of injection in the trachea expressed as (body weight-corrected) uptake value; format: organism-based; procedure, shortened: as §1
[9] = species: Rattus norvegicus; assay: The Biodistribution of the antagonistic compound in male wistar rats, after 15 minutes of injection in the cerebellum expressed as (body weight-corrected) uptake value; Below limit of detection; format: organism-based
[10] = species: Rattus norvegicus; assay: The Biodistribution of the antagonistic compound in male wistar rats, after 15 minutes of injection in the cortex expressed as (body weight-corrected) uptake value; Below limit of detection; format: organism-based
[11] = species: Rattus norvegicus; assay: The Biodistribution of the antagonistic compound in male wistar rats, after 15 minutes of injection in the fat expressed as (body weight-corrected) uptake value; format: organism-based, Adipose tissue
[12] = species: Rattus norvegicus; assay: The Biodistribution of the antagonistic compound in male wistar rats, after 15 minutes of injection in the heart; format: organism-based
[13] = species: Rattus norvegicus; assay: The Biodistribution of the antagonistic compound in male wistar rats, after 15 minutes of injection in the intestine expressed as (body weight-corrected) uptake value; format: organism-based
[14] = species: Rattus norvegicus; assay: The Biodistribution of the antagonistic compound in male wistar rats, after 15 minutes of injection in the kidney expressed as (body weight-corrected) uptake value; format: organism-based
[15] = species: Rattus norvegicus; assay: The Biodistribution of the antagonistic compound in male wistar rats, after 15 minutes of injection in the lung expressed as (body weight-corrected) uptake value; format: organism-based
[16] = species: Rattus norvegicus; assay: The Biodistribution of the antagonistic compound in male wistar rats, after 15 minutes of injection in the muscle expressed as (body weight-corrected) uptake value; format: organism-based, Muscle tissue
[17] = species: Rattus norvegicus; assay: The Biodistribution of the antagonistic compound in male wistar rats, after 15 minutes of injection in the pancreas expressed as (body weight-corrected) uptake value; format: organism-based
[18] = species: Rattus norvegicus; assay: The Biodistribution of the antagonistic compound in male wistar rats, after 15 minutes of injection in the plasma expressed as (body weight-corrected) uptake value; format: organism-based
[19] = system: Rattus norvegicus; assay: The Biodistribution of the antagonistic compound along with pretreated atropine (2.5 mg/kg) in male wistar rats after 15 minutes of injection in the bladder; format: organism-based, Urinary bladder/Urine; procedure, shortened: as §1
[20] = system: Rattus norvegicus; assay: The Biodistribution of the antagonistic compound along with pretreated atropine (2.5 mg/kg) in male wistar rats after 15 minutes of injection in the cerebellum; Below limit of detection; format: organism-based; procedure, shortened: as §1
[21] = system: Rattus norvegicus; assay: The Biodistribution of the antagonistic compound along with pretreated atropine (2.5 mg/kg) in male wistar rats after 15 minutes of injection in the cortex expressed as (body weight-corrected) uptake value; Below limit of detection; format: organism-based; procedure, shortened: as §1
[22] = system: Rattus norvegicus; assay: The Biodistribution of the antagonistic compound along with pretreated atropine (2.5 mg/kg) in male wistar rats after 15 minutes of injection in the fat expressed as (body weight-corrected) uptake value; format: organism-based, Adipose tissue; procedure, shortened: as §1
[23] = system: Rattus norvegicus; assay: The Biodistribution of the antagonistic compound along with pretreated atropine (2.5 mg/kg) in male wistar rats after 15 minutes of injection in the heart expressed as (body weight-corrected) uptake value; format: organism-based; procedure, shortened: as §1
[24] = species: Rattus norvegicus; assay: Biodistribution of compound in male wistar rats, after 15 minutes of injection in the bladder expressed as (body weight-corrected) uptake value; format: ADME, organism-based, Urinary bladder/Urine
[25] = species: Rattus norvegicus; assay: The Biodistribution of the antagonistic compound in male wistar rats, after 15 minutes of injection in the red blood cells expressed as (body weight-corrected) uptake value; Below limit of detection; format: organism-based
[26] = species: Rattus norvegicus; assay: The Biodistribution of the antagonistic compound in male wistar rats, after 15 minutes of injection in the stomach expressed as (body weight-corrected) uptake value; format: organism-based
[27] = species: Rattus norvegicus; assay: The Biodistribution of the antagonistic compound in male wistar rats, after 15 minutes of injection in the submandibular gland expressed as (body weight-corrected) uptake value; format: organism-based
[28] = species: Rattus norvegicus; assay: The Biodistribution of the antagonistic compound in male wistar rats, after 15 minutes of injection in the testes expressed as (body weight-corrected) uptake value; format: organism-based, Testis
[29] = system: Rattus norvegicus; assay: The Biodistribution of the antagonistic compound along with pretreated atropine (2.5 mg/kg) in male wistar rats after 15 minutes of injection in the intestine expressed as (body weight-corrected) uptake value; format: organism-based; procedure, shortened: as §1
[30] = system: Rattus norvegicus; assay: The Biodistribution of the antagonistic compound along with pretreated atropine (2.5 mg/kg) in male wistar rats after 15 minutes of injection in the kidney expressed as (body weight-corrected) uptake value; format: organism-based; procedure, shortened: as §1
[31] = system: Rattus norvegicus; assay: The Biodistribution of the antagonistic compound along with pretreated atropine (2.5 mg/kg) in male wistar rats after 15 minutes of injection in the liver expressed as (body weight-corrected) uptake value; format: organism-based; procedure, shortened: as §1
[32] = system: Rattus norvegicus; assay: The Biodistribution of the antagonistic compound along with pretreated atropine (2.5 mg/kg) in male wistar rats after 15 minutes of injection in the lung expressed as (body weight-corrected) uptake value; format: organism-based; procedure, shortened: as §1
[33] = system: Rattus norvegicus; assay: The Biodistribution of the antagonistic compound along with pretreated atropine (2.5 mg/kg) in male wistar rats after 15 minutes of injection in the muscle expressed as (body weight-corrected) uptake value; format: organism-based, Muscle tissue; procedure, shortened: as §1
[34] = species: Rattus norvegicus; assay: The Biodistribution of the antagonistic compound in male wistar rats, after 15 minutes of injection in the liver expressed as (body weight-corrected) uptake value; format: organism-based
[35] = species: Rattus norvegicus; assay: The Biodistribution of the antagonistic compound in male wistar rats, after 15 minutes of injection in the spleen expressed as (body weight-corrected) uptake value; format: organism-based
[36] = system: Rattus norvegicus; assay: The Biodistribution of the antagonistic compound along with pretreated atropine (2.5 mg/kg) in male wistar rats after 15 minutes of injection in the stomach expressed as (body weight-corrected) uptake value; format: organism-based; procedure, shortened: as §1

## C[N+]1(C)CCC(OC(=O)C(O)(c2ccccc2)C2CCCCC2)CC1.[I-] (racemic)
[1]
  Uptake value: 0.54
[2]
  Uptake value: 0.34
[3]
  Uptake value: 0.13
[4]
  Uptake value: Not Active
[5]
  Uptake value: 0.18
[6]
  Uptake value: 0.2
[7]
  Uptake value: 0.11
[8]
  Uptake value: 0.24
[9]
  Uptake value: Not Active
[10]
  Uptake value: Not Active
[11]
  Uptake value: 0.5
[12]
  Uptake value: 8.45
[13]
  Uptake value: 3.39
[14]
  Uptake value: 2.48
[15]
  Uptake value: 0.67
[16]
  Uptake value: 0.08
[17]
  Uptake value: 1.97
[18]
  Uptake value: 0.14
[19]
  Uptake value: 9.72
[20]
  Uptake value: Not Active
[21]
  Uptake value: Not Active
[22]
  Uptake value: 0.23
[23]
  Uptake value: 0.16
[24]
  Uptake value: 4.71
[25]
  Uptake value: Not Active
[26]
  Uptake value: 1.62
[27]
  Uptake value: 1.68
[28]
  Uptake value: 0.07
[29]
  Uptake value: 1.1
[30]
  Uptake value: 1.49
[31]
  Uptake value: 8.1
[32]
  Uptake value: 0.14
[33]
  Uptake value: 0.07
[34]
  Uptake value: 6.27
[35]
  Uptake value: 0.97
[36]
  Uptake value: 0.45
